Published values collected from several papers.
Protocols differ between the studies behind these lines.
Target: Membrane-associated tyrosine- and threonine-specific cdc2-inhibitory kinase (PKMYT1, Homo sapiens, UniProt Q99640)
One construct used (Q99640 1-499): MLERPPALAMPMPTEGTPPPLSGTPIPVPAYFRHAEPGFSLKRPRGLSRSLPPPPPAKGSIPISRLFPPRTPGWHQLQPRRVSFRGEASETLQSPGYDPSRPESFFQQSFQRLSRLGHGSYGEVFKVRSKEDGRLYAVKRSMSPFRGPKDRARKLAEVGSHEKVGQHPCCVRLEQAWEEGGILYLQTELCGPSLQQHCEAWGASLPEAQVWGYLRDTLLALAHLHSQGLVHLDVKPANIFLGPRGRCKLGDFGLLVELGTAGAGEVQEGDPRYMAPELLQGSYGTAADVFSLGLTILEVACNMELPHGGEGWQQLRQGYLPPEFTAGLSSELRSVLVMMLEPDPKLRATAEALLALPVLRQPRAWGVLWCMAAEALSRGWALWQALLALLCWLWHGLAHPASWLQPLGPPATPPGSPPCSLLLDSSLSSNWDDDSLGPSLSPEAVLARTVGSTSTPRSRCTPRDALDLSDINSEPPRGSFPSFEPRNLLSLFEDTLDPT

SMILES	observed	technique	concentration	remaining binding [%]
CN(C)c1nccc(-c2cnc3ncccn23)n1	binding		1 µM	88
CCC(=O)N[C@@H]1CC[C@H](C(=O)N(C)c2ccc(-c3nc4ccccc4o3)cc2)C1	cell-free assay	competition with immobilised ligand	1 µM	100
F[C@@H]1CCN(c2nccc(-c3cnn4ncccc34)n2)C1	binding		1 µM	100
Cc1cnc(Nc2ccc(C(=O)N3CCC(N4CCCC4)CC3)cc2)nc1-c1cc2ccccc2s1	binding	competition with immobilised ligand	1 µM	80
CC(=O)c1c(NS(C)(=O)=O)c2cc(-c3ccc(Cl)cc3)c(-c3ccc(Cl)cc3Cl)nc2n(C)c1=O	cell-free assay	competition with immobilised ligand	1 µM	99
CN(C)c1ncc(F)c(-c2cnn3ncccc23)n1	binding		1 µM	97
COc1cc(-c2cn(C3CCc4c(F)cccc4N(CC(F)(F)F)C3=O)nn2)ccc1-n1cnc(C)c1 (centres unmarked)	cell-free assay	competition with immobilised ligand	1 µM	100
CCN1CCN(Cc2ccc(C(=O)Nc3ccc(C)c(Oc4ccc5c(c4)CC(=O)N5)c3)cc2C(F)(F)F)CC1	binding	competition with immobilised ligand	1 µM	70
CS(=O)(=O)N1CCCC(NC(=O)[C@H](CCC2CCCCC2)NC(=O)c2ccc(CNC(=O)c3cnc4ccccn34)cc2)C1 (some centres unmarked)	cell-free assay	competition with immobilised ligand	0.1 µM	100
N[C@H]1CCN(c2nccc(-c3cnn4ncccc34)n2)C1	binding		1 µM	91
COc1ncc2cc3ccccc3nc2c1C#N	cell-free assay	competition with immobilised ligand	5 µM	100
COc1ccnn2ncc(-c3ccnc(N(C)C)n3)c12	binding		1 µM	100
O=C(NCC1CCOCC1)c1n[nH]cc1NC(=O)c1c(F)cccc1F	binding	competition with immobilised ligand	1 µM	72
COc1cnc(Nc2cccc(S(N)(=O)=O)c2)nc1N1CCN(c2ccccc2)C(=O)C1	binding	competition with immobilised ligand	1 µM	86
O=C(NCCCN1CCOCC1)c1ccc(Nc2nccc(-c3cc4ccccc4s3)n2)cc1	binding	competition with immobilised ligand	1 µM	84
COc1cnc(Nc2cccc(S(N)(=O)=O)c2)nc1N1CCN(c2ccccc2)CC1	binding	competition with immobilised ligand	1 µM	89
COc1cc(-c2cn(C3CCc4ccccc4N(CC(F)(F)F)C3=O)nn2)ccc1-n1ccc(C)n1 (centres unmarked)	cell-free assay	competition with immobilised ligand	1 µM	100
CN(C)c1nccc(-c2cnn3ncccc23)n1	binding		1 µM	100
NS(=O)(=O)c1cc(NC(=O)Cc2ccccc2)ccc1Oc1cccc(Cl)c1	cell-free assay	competition with immobilised ligand	1 µM	96
O=C(c1ccc(Nc2ncc(Cl)c(-c3ccc(Cl)s3)n2)cc1)N1CCC(N2CCCC2)CC1	binding	competition with immobilised ligand	1 µM	100
